Experimental data published in ChEMBL document CHEMBL1157479, “Antimalarial activity of novel pyrrolizidinyl derivatives of 4-aminoquinoline” (Bioorg Med Chem Lett, 2008).
The source made the active and inactive calls. The rule behind the calls is not given here.

Tests used:
[1] = biological target: T1, Histidine-rich protein PFHRP-II (Plasmodium falciparum) (UniProt P05227); assay: Inhibition of beta-hematin formation as ratio to heme molar equivalent in Plasmodium falciparum; format: functional
T1 sequence (whole entry): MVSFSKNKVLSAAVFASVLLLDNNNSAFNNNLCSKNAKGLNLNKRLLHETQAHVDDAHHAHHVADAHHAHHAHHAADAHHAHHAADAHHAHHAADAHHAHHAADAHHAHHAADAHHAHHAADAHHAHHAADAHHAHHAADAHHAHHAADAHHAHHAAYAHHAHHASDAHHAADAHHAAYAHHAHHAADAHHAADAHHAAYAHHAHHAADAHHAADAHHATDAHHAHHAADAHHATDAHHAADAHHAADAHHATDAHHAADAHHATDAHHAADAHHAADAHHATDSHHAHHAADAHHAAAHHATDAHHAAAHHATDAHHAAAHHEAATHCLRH

Plasmodium berghei [2] = assay: Antimalarial activity as reduced parasitaemia against Plasmodium berghei ANKA infected NMRI mice (Mus musculus) at 3 mg/kg/day subcutaneous dose over 4 days; format: functional; set-up: scale not given: the % may be the effect or the level left
Outline: (§1)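 NMRI mice, in groups of three, were infected with GFP-transfected P. berghei ANKA. Treatment started 1 day post-infection, once daily for 4 consecutive days. Compounds were formulated in 70/30 Tween 80/ethanol and diluted 10× with water. Read-outs were % parasitemia reduction on day 4 post-infection and survival versus untreated controls (n = 5). Cure meant no parasites by microscopy at day 30.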

Plasmodium berghei [3] = assay: Antimalarial activity as survival time against Plasmodium berghei ANKA infected NMRI mice (Mus musculus) at 3 mg/kg/day subcutaneous dose over 4 days; format: functional; outline: as §1
Plasmodium berghei [4] = assay: Antimalarial activity as reduced parasitaemia against Plasmodium berghei ANKA infected NMRI mice (Mus musculus) at 30 mg/kg subcutaneous dose after 3 days; format: functional; set-up: scale not given: the % may be the effect or the level left
Outline: (§2)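 GFP-transfected P. berghei ANKA-infected NMRI mice, in groups of three, got a single dose 1 day post-infection. Compounds were in 70/30 Tween 80/ethanol, diluted 10× with water. Read-outs were % parasitemia reduction on day 3 post-infection and survival time versus untreated controls (n = 5).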

Plasmodium berghei [5] = assay: Antimalarial activity as reduced parasitaemia against Plasmodium berghei ANKA infected NMRI mice (Mus musculus) at 10 mg/kg/day peroral dose over 4 days; format: functional; set-up: scale not given: the % may be the effect or the level left; details: route oral; outline: as §1
Plasmodium falciparum [6] = assay: Antimalarial activity against chloroquine-sensitive Plasmodium falciparum D10 by LDH assay; format: functional, organism-based
Outline: (§3)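 Parasite growth inhibition in P. falciparum culture was read as parasite lactate dehydrogenase production. IC50 is the mean of 3–4 experiments, each run in triplicate.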

Plasmodium berghei [7] = assay: Antimalarial activity as survival time against Plasmodium berghei ANKA infected NMRI mice (Mus musculus) at 10 mg/kg/day subcutaneous dose over 4 days; format: functional; outline: as §1
Plasmodium berghei [8] = assay: Antimalarial activity as reduced parasitaemia against Plasmodium berghei ANKA infected NMRI mice (Mus musculus) at 10 mg/kg/day subcutaneous dose over 4 days; format: functional; set-up: scale not given: the % may be the effect or the level left; outline: as §1
K562 = assay: Cytotoxicity against human K562 cells by MTT assay; format: cell-based
Plasmodium berghei [9] = assay: Antimalarial activity a survival time in Plasmodium berghei ANKA infected NMRI mice (Mus musculus) at 30 mg/kg/day peroral dose over 4 days; format: functional; details: route oral; outline: as §1
Plasmodium falciparum [10] = assay: Antimalarial activity against chloroquine-resistant Plasmodium falciparum W2 by LDH assay; format: functional, organism-based; outline: as §3
Plasmodium berghei [11] = assay: Antimalarial activity as survival time against Plasmodium berghei ANKA infected NMRI mice (Mus musculus) at 10 mg/kg/day peroral dose over 4 days; format: functional; details: route oral; outline: as §1
[12] = Cytotoxicity against human HMEC1 cells by MTT assay; format: cell-based; details: HMEC-1
Plasmodium falciparum [13] = assay: Antimalarial activity against chloroquine-sensitive Plasmodium falciparum NF54 by [3H]hypoxanthine uptake; format: functional, organism-based
Outline: (§4)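 Growth inhibition of P. falciparum was measured by [3H]-hypoxanthine incorporation. IC50 is the mean of two experiments.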

Plasmodium berghei [14] = assay: Antimalarial activity as survival time in Plasmodium berghei ANKA infected NMRI mice (Mus musculus) at 100 mg/kg peroral dose after 3 days; format: functional; details: route oral; outline: as §2
Plasmodium berghei [15] = assay: Antimalarial activity as reduced parasitaemia against Plasmodium berghei ANKA infected NMRI mice (Mus musculus) at 30 mg/kg/day peroral dose over 4 days; format: functional; set-up: scale not given: the % may be the effect or the level left; details: route oral; outline: as §1
Plasmodium berghei [16] = assay: Antimalarial activity as reduced parasitaemia against Plasmodium berghei ANKA infected NMRI mice (Mus musculus) at 100 mg/kg peroral dose after 3 days; format: functional; set-up: scale not given: the % may be the effect or the level left; details: route oral; outline: as §2
[17] = Cytotoxicity against mouse WEHI clone 13 cells by MTT assay; format: cell-based
Plasmodium berghei [18] = assay: Antimalarial curative activity at day 30 against Plasmodium berghei ANKA infected NMRI mice (Mus musculus) at 30 mg/kg/day peroral dose over 4 days; format: functional, organism-based; outline: as §1
Plasmodium falciparum [19] = assay: Antimalarial activity against chloroquine-resistant Plasmodium falciparum K1 by [3H]hypoxanthine uptake; format: functional, organism-based; outline: as §4
Plasmodium berghei [20] = assay: Antimalarial activity as survival time in Plasmodium berghei ANKA infected NMRI mice (Mus musculus) at 30 mg/kg subcutaneous dose after 3 days; format: functional; outline: as §2
Liver microsomes = assay: Metabolic stability in human liver microsomes assessed as clearance; format: ADME, Microsome
Outline: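 Human liver microsomes were used at a final 0.5 mg/ml in potassium phosphate buffer pH 7.4, with compound in DMSO, pre-incubated 10 min at 37 °C. The reaction was started with NADP, G6P, G6P-DH, MgCl2 3 mM and UDPGA 1 mM. Samples were taken at 0 and 30 min, quenched in acetonitrile and analysed by LC–MS/MS. A no-cofactor control and a 7-ethoxycoumarin standard were included.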

Mus musculus [21] = assay: Toxicity in CD1 mouse assessed as body weight variation at 100 mg/kg, ip after 5 days; format: organism-based; set-up: dose 100 mg/kg, route intraperitoneal; details: in vivo, 120 h
Outline: (§5)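 Intraperitoneal dosing was given to groups of 4 mice alongside an untreated control group. Surviving mice were counted and signs noted. Mean body weight was recorded initially and after 5 and 13 days, expressed as % variation.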

Mus musculus [22] = assay: Toxicity in CD1 mouse assessed as survival at 50 mg/kg, ip; format: organism-based; set-up: dose 50 mg/kg, route intraperitoneal; details: in vivo; outline: as §5
Mus musculus [23] = assay: Toxicity in CD1 mouse assessed as survival at 100 mg/kg, ip; format: organism-based; set-up: dose 100 mg/kg, route intraperitoneal; details: in vivo; outline: as §5
Mus musculus [24] = assay: Toxicity in CD1 mouse assessed as body weight variation at 100 mg/kg, ip after 13 days; format: organism-based; set-up: dose 100 mg/kg, route intraperitoneal; details: in vivo, 312 h; outline: as §5
Mus musculus [25] = assay: Toxicity in CD1 mouse assessed as body weight variation at 150 mg/kg, ip after 13 days; format: organism-based; set-up: dose 150 mg/kg, route intraperitoneal; details: in vivo, 312 h; outline: as §5
Mus musculus [26] = assay: Toxicity in CD1 mouse assessed as body weight variation at 50 mg/kg, ip after 5 days; format: organism-based; set-up: dose 50 mg/kg, route intraperitoneal; details: in vivo, 120 h; outline: as §5
Mus musculus [27] = assay: Toxicity in CD1 mouse assessed as body weight variation at 50 mg/kg, ip after 13 days; format: organism-based; set-up: dose 50 mg/kg, route intraperitoneal; details: in vivo, 312 h; outline: as §5
Mus musculus [28] = assay: Toxicity in CD1 mouse assessed as body weight variation at 150 mg/kg, ip after 5 days; format: organism-based; set-up: dose 150 mg/kg, route intraperitoneal; details: in vivo, 120 h; outline: as §5

| Structure (SMILES) | Activity [1] | Activity (Plasmodium berghei [2]) [%] | Activity (Plasmodium berghei [3]) [days] | Activity (Plasmodium berghei [4]) [%] | Activity (Plasmodium berghei [5]) [%] | IC50 (Plasmodium falciparum [6]) [µM] | Activity (Plasmodium berghei [7]) [days] | Activity (Plasmodium berghei [8]) [%] | IC50 (K562) [µM] | Activity (Plasmodium berghei [9]) [days] | IC50 (Plasmodium falciparum [10]) [µM] | Activity (Plasmodium berghei [11]) [days] | IC50 [12] [µM] | IC50 (Plasmodium falciparum [13]) [µM] | Activity (Plasmodium berghei [14]) [days] | Activity (Plasmodium berghei [15]) [%] | Activity (Plasmodium berghei [16]) [%] | IC50 [17] [µM] | Activity (Plasmodium berghei [18]) | Activity (Plasmodium berghei [20]) [days] | further results |
| --- | --- | --- | --- | --- | --- | --- | --- | --- | --- | --- | --- | --- | --- | --- | --- | --- | --- | --- | --- | --- | --- |
| Clc1ccc2c(NCCC34CCCN3CCC4)ccnc2c1 | 1.66 | 94 | 9.3 | 99.1 | >99.9 | 0.0055 | 15.3 | >99.9 | 17.6 | 30 | 0.0547 | 14.7 | > 60 | 0.00633 | 12.3 | >99.9 | 98 | 61.5 | Active | 8.7 | IC50 (Plasmodium falciparum [19]): 0.0196 µM |
| Clc1ccc2c(NCC34CCCN3CCC4)ccnc2c1 | 1.06 | 96 | 7.3 | 99.7 | >99.9 | 0.0306 | 29.3 | >99.9 | 18.1 | 25 | 0.0289 | 25.7 | > 60 | 0.0109 | 13.7 | >99.9 | 99.5 | 24.7 |  | 10.3 | CL (Liver microsomes): 1.5 mL/min/g; Activity (Mus musculus [21]): 10.1%; Activity (Mus musculus [22]): Non-toxic; Activity (Mus musculus [23]): Non-toxic; Activity (Mus musculus [24]): 22.2%; Activity (Mus musculus [25]): 22.9%; Activity (Mus musculus [26]): 8.3%; IC50 (Plasmodium falciparum [19]): 0.0106 µM; Activity (Mus musculus [27]): 20.8%; Activity (Mus musculus [28]): 12.9% |
| CCN(CC)CCCC(C)Nc1ccnc2cc(Cl)ccc12.O=P(O)(O)O.O=P(O)(O)O (stereo not drawn) [CHLOROQUINE PHOSPHATE] | 1.69 | 99.8 | 9.3 | 99.2 | 99.9 |  | 15.7 | >99.9 | 31.8 | 30 |  | 22.3 | > 40 |  | 14.7 | >99.9 | 99.2 | > 40 | Active | 9.7 |  |
| CCOc1ccc2ccc(=O)oc2c1 [ETHOXYCOUMARIN] |  |  |  |  |  |  |  |  |  |  |  |  |  |  |  |  |  |  |  |  | CL (Liver microsomes): 7 mL/min/g |
